pIC50: −log10 of the molar value.
What was measured:
[1] = Cytotoxicity against human SF539 cells by MTT assay; format: functional; settings: SF-539
Method in brief: (§1)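 NCI-60 screen: a single-dose 10 μM pre-test, then a five-concentration assay for promoted compounds. GI₅₀ is the concentration giving 50% growth inhibition versus control, taken from concentration-response curves. GI₅₀ values below the lowest concentration were recorded as 10 nM, and values above the range at the top concentration.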

SN12C = experiment: Cytotoxicity against human SN12C cells by MTT assay; format: functional; method in brief: as §1
[2] = Cytotoxicity against human HCT116 cells by MTT assay; format: functional; settings: HCT-116; method in brief: as §1
[3] = Cytotoxicity against human HOP62 cells by MTT assay; format: functional; settings: HOP-62; method in brief: as §1
[4] = target: T1, DNA topoisomerase 1 (Homo sapiens) (UniProt P11387); experiment: Activity at recombinant Top1 (unknown origin) using 3'-[32P]-labeled double-stranded DNA (117 bp) as substrate assessed as induction of DNA cleavage at 0.1 to 100 uM incubated for 20 mins by electrophoretic assay relative to 1 uM camptothecin
T1 sequence (whole entry): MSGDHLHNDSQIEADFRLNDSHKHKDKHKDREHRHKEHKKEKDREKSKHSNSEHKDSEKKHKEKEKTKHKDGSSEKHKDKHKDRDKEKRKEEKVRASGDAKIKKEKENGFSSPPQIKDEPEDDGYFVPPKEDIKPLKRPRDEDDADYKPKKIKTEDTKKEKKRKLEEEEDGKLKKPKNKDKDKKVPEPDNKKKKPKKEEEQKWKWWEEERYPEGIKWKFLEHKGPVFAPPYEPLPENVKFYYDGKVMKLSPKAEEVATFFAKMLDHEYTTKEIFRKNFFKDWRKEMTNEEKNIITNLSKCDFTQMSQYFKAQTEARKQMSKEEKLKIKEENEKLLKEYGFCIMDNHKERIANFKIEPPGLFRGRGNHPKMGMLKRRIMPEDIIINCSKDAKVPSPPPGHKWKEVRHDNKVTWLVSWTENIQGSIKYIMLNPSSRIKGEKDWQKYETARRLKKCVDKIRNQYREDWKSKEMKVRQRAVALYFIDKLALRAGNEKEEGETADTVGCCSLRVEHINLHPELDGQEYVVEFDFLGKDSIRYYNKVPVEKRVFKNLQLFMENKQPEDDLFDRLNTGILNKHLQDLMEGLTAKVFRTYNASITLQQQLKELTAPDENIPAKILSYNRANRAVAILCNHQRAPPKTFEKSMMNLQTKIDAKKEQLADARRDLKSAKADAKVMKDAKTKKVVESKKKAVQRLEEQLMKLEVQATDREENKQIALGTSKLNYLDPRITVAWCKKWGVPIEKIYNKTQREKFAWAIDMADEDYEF

[5] = Cytotoxicity against human OVCAR3 cells by MTT assay; format: functional; settings: OVCAR-3; method in brief: as §1
MCF7 = experiment: Cytotoxicity against human MCF7 cells by MTT assay; format: functional; method in brief: as §1
[6] = Cytotoxicity against human DU145 cells by MTT assay; format: functional; settings: DU-145; method in brief: as §1
[7] = Cytotoxicity against human UACC62 cells by MTT assay; format: functional; settings: UACC-62; method in brief: as §1
[8] = target: Tyrosyl-DNA phosphodiesterase 1 (Homo sapiens, UniProt Q9NUW8); experiment: Inhibition of recombinant TDP1 (unknown origin) using 5'-[32P]-labeled single-stranded DNA oligonucleotide containing 3'-phosphotyrosine (N14Y) as substrate for 15 mins by PAGE assay
Tyrosyl-DNA phosphodiesterase 1, sequence (Q9NUW8 whole entry): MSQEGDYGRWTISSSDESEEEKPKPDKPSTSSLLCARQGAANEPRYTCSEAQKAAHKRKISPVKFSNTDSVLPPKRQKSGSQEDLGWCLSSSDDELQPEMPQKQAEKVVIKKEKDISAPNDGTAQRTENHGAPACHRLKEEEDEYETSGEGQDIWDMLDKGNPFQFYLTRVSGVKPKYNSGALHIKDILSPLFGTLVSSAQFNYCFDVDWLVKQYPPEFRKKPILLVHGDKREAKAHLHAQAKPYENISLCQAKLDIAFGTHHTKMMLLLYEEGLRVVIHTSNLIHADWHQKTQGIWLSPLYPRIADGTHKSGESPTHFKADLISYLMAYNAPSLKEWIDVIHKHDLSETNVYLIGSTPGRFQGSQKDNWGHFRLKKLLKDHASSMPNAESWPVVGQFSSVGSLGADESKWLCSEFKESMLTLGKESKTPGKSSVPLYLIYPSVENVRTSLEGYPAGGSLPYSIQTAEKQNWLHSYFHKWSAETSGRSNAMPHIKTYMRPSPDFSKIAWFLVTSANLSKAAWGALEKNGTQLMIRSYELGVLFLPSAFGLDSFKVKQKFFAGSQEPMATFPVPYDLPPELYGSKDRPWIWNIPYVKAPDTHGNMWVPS

[9] = target: T2, Tyrosyl-DNA phosphodiesterase 2 (Homo sapiens, UniProt O95551); experiment: Inhibition of recombinant human TDP2 using alpha32P-cordycepin-[…]-labeled 19-mer single-stranded oligonucleotide DNA containing 5'-phosphotyrosine (Y19) for 15 mins by PAGE assay
T2 sequence (O95551 whole entry): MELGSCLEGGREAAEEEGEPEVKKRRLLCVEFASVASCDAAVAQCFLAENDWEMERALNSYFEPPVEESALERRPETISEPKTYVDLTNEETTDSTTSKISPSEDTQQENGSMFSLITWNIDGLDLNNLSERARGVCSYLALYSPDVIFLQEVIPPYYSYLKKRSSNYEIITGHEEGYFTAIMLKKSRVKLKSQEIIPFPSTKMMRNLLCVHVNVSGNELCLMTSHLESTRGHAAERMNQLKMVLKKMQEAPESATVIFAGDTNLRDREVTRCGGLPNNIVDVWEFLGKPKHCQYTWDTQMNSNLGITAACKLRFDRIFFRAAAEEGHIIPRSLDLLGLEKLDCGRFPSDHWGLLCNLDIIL

| Structure (SMILES) | Activity [4] [%] | pIC50 [8] | pIC50 [9] | GI50 [1] [µM] | GI50 (SN12C) [µM] | GI50 [2] [µM] | GI50 [3] [µM] | GI50 [5] [µM] | GI50 (MCF7) [µM] | GI50 [6] [µM] | GI50 [7] [µM] |
| --- | --- | --- | --- | --- | --- | --- | --- | --- | --- | --- | --- |
| COc1cc2c3c(n(CCCNCCO)c(=O)c2cc1OC)-c1cc2c(cc1C3=O)OCO2 [LMP-744] | 100 |  |  | 0.09 | 0.01 | 0.15 | 0.01 | 1.5 |  |  |  |
| O=C1c2cc3c(cc2-c2c1c1ccc(F)cc1c(=O)n2CCCN1CCOCC1)OCO3 | 20 |  |  |  |  |  |  |  |  |  |  |
| O=C1c2cc3c(cc2-c2c1c1ccc(Cl)cc1c(=O)n2C[C@H](O)[C@H](O)[C@H](O)CO)OCO3 | 20 |  |  |  |  |  |  |  |  |  |  |
| O=C1c2cc3c(cc2-c2c1c1ccc(F)cc1c(=O)n2C[C@H](O)CO)OCO3 | 100 |  |  | 0.051 | 0.076 | 0.079 | 0.049 | 0.182 | 0.032 | 0.102 | 0.045 |
| O=C1c2cc3c(cc2-c2c1c1ccc(F)cc1c(=O)n2CCCn1ccnc1)OCO3 | 75 |  |  | < 0.01 | < 0.01 | < 0.01 | < 0.01 | 0.019 | < 0.01 | < 0.01 | < 0.01 |
| O=C1c2cc3c(cc2-c2c1c1ccc(F)cc1c(=O)n2CCCNCCO)OCO3 | 50 | 5.21 | 5.20 | 0.041 | 0.107 | 0.019 | 0.036 | 0.076 | < 0.01 | 0.033 | 0.028 |
| O=C1c2cc3c(cc2-c2c1c1cc(F)c(F)cc1c(=O)n2CCCn1ccnc1)OCO3 | 20 |  |  | < 0.01 | < 0.01 | < 0.01 | < 0.01 | 0.115 | < 0.01 | < 0.01 | < 0.01 |
| O=C1c2cc3c(cc2-c2c1c1ccc(Cl)cc1c(=O)n2C[C@H](O)CO)OCO3 | 50 |  |  | 0.025 | 0.027 | 0.02 | 0.022 | 0.062 | < 0.01 | 0.032 | 0.012 |
| O=C1c2cc3c(cc2-c2c1c1ccc(Cl)cc1c(=O)n2CCCN1CCOCC1)OCO3 | 20 |  |  |  |  |  |  |  |  |  |  |

Further lines, with some results ahead:

| Activity [4] [%] | pIC50 [8] | pIC50 [9] | Structure (SMILES) | GI50 [1] [µM] | GI50 (SN12C) [µM] | GI50 [2] [µM] | GI50 [3] [µM] | GI50 [5] [µM] | GI50 (MCF7) [µM] | GI50 [6] [µM] | GI50 [7] [µM] |
| --- | --- | --- | --- | --- | --- | --- | --- | --- | --- | --- | --- |
| 50 |  |  | O=C1c2cc3c(cc2-c2c1c1ccc(F)cc1c(=O)n2C[C@H](O)[C@@H](O)[C@H](O)CO)OCO3 | 0.029 | 0.079 | 0.035 | 0.032 | 0.1 | 0.012 | 0.051 | 0.025 |
| 50 |  |  | O=C1c2cc3c(cc2-c2c1c1cc(Cl)c(Cl)cc1c(=O)n2C[C@H](O)CO)OCO3 | < 0.01 | < 0.01 | < 0.01 | < 0.01 | 0.016 | < 0.01 | < 0.01 | < 0.01 |
| 75 | 5.20 | 5.05 | O=C1c2cc3c(cc2-c2c1c1ccc(Cl)cc1c(=O)n2CCCNCCO)OCO3 | 0.24 | 1.07 | 0.105 | 0.071 | 1.32 | 0.018 | 0.059 | 0.043 |
| 50 |  |  | O=C1c2cc3c(cc2-c2c1c1cc(F)c(F)cc1c(=O)n2C[C@H](O)CO)OCO3 | 0.029 | 0.033 | 0.037 | 0.022 | 0.224 | < 0.01 | 0.041 | 0.015 |
| 20 |  |  | O=C1c2cc3c(cc2-c2c1c1cc(Cl)c(Cl)cc1c(=O)n2CCCn1ccnc1)OCO3 | < 0.01 | < 0.01 | < 0.01 | < 0.01 | 0.043 | < 0.01 | < 0.01 | < 0.01 |
| 50 |  |  | O=C1c2cc3c(cc2-c2c1c1ccc(Cl)cc1c(=O)n2CCCn1ccnc1)OCO3 | < 0.01 | < 0.01 | < 0.01 | < 0.01 | 0.04 | < 0.01 | < 0.01 | < 0.01 |
